# How the values were obtained:
# Rattus norvegicus [1] = assay: Antihypertensive activity measured by maximum fall in the mean blood pressure after an oral administration of 1 mg/kg in spontaneously hypertensive rats; type: functional
# Outline: (§1)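 Conscious, unrestrained male spontaneously hypertensive rats (Okamoto strain, 280-330 g, blood pressure >180 mmHg), N ≥ 3, given a single 1 mg/kg oral screening dose. Mean arterial pressure was recorded directly via an aortic catheter from 1 h before to 3.5 h after dosing. The value is the mean of the maximum individual falls over 3.5 h; a fall under 18 mmHg counted as not significant.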
# Rattus norvegicus [2] = species: Rattus norvegicus; assay: Dose required to reduce mean blood pressure by 30 mmHg in spontaneously hypertensive rats; type: functional
# Outline: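 Conscious male Okamoto SHR (280-330 g, baseline pressure >180 mmHg) fitted with an aortic catheter for continuous direct recording of mean arterial pressure over 3.5 h. Compounds active at the 1 mg/kg oral screen were given orally at 2-4 additional doses. Mean maximal falls were regressed linearly against log dose to derive ED30, the dose in […] lowering pressure by 30 mmHg.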
# Rattus norvegicus [3] = assay: Antihypertensive activity measured by maximum fall in the mean blood pressure after an oral administration of 1 mg/kg in spontaneously hypertensive rats; NS= Did not lower the blood pressure significantly; type: functional, organism-based; set-up: dose 1 mg/kg; outline: as §1
# [4] = Rattus norvegicus, Blood, read-out: ED30
SMILES,BP (Rattus norvegicus [1]) [mmHg],BP (Rattus norvegicus [3]),also measured
CC1(C)Oc2ccc(C#N)cc2[C@@H](n2ccc(O)cc2=O)[C@@H]1O,28,,
Cn1nc(O[C@@H]2c3cc(C#N)ccc3OC(C)(C)[C@H]2O)ccc1=O (stereo in doubt; 14a),,,BP (Rattus norvegicus [1]; 1 mg/kg): 124 mmHg; ED30 (Rattus norvegicus [2]; [4]): 0.018 mg/kg
CC1(C)Oc2ccc(C#N)cc2[C@@H](Oc2cccnc2N)[C@@H]1O,,Not significant,
CC1(C)C=C(Oc2ccc(=O)[nH]n2)c2cc(C#N)ccc2O1,,Not significant,
CC1(C)Oc2ccc(C#N)cc2[C@H](Oc2ccc(=O)[nH]n2)[C@H]1O,,Not significant,
CC1(C)Oc2ccc(C#N)cc2C(Oc2ccc(=O)[nH]n2)C1O (stereo unspecified),129,,ED30 (Rattus norvegicus [2]; [4]): 0.014 mg/kg
CC1(C)Oc2ccc(C#N)cc2[C@@H](Oc2ccc(S)nn2)[C@@H]1O,,Not significant,
CC(C)n1nc(O[C@@H]2c3cc(C#N)ccc3OC(C)(C)[C@H]2O)ccc1=O,32,,
CC1(C)Oc2ccc(C#N)cc2[C@@H](Oc2cc(O)ncn2)[C@@H]1O,,Not significant,
CC1(C)C=C(Oc2ccc(S)nn2)c2cc(C#N)ccc2O1,,Not significant,
CC1(C)Oc2ccc(C#N)cc2[C@@H](Oc2ccc(O)nc2)[C@@H]1O,23,,
Cn1nc(OC2=CC(C)(C)Oc3ccc(C#N)cc32)ccc1=O,,Not significant,
CC1(C)Oc2ccc(C#N)cc2[C@@H](n2[nH]c(=O)ccc2=O)[C@@H]1O,,Not significant,
CC1(C)Oc2ccc(C#N)cc2C(N2CCCC2=O)C1O (stereo unspecified) [CROMAKALIM],78,,ED30 (Rattus norvegicus [2]; [4]): 0.11 mg/kg
CC1(C)C=C(Oc2ccnc(O)c2)c2cc(C#N)ccc2O1,,Not significant,
CC1(C)Oc2ccc(Br)cc2C(Oc2ccc(=O)[nH]n2)C1O (stereo unspecified),,Not significant,
CC1(C)Oc2ccc([N+](=O)[O-])cc2C(Oc2ccc(=O)[nH]n2)C1O (stereo unspecified),78,,

SMILES,BP (Rattus norvegicus [1]) [mmHg],BP (Rattus norvegicus [3]),also measured
CC1(C)C=C(n2ccc(O)cc2=O)c2cc(C#N)ccc2O1,19,,
CC1(C)Oc2ccc(C#N)cc2[C@@H](Oc2ccnc(O)c2)[C@@H]1O,104,,ED30 (Rattus norvegicus [2]; [4]): 0.006 mg/kg
Cn1ccc(O[C@@H]2c3cc(C#N)ccc3OC(C)(C)[C@H]2O)cc1=O,83,,
CC1(C)Oc2ccc([N+](=O)[O-])cc2[C@@H](Oc2ccnc(O)c2)[C@@H]1O,117,,ED30 (Rattus norvegicus [2]; [4]): 0.013 mg/kg
COC(=O)c1ccc2c(c1)C(Oc1ccc(=O)[nH]n1)C(O)C(C)(C)O2 (stereo unspecified),18,,
CC1(C)Oc2ccc(C#N)cc2C(n2nc(N)ccc2=O)[C@@H]1O (stereo partly specified),39,,
CC(=O)Oc1ccn(C2=CC(C)(C)Oc3ccc(C#N)cc32)c(=O)c1,28,,
CC1(C)Oc2ccc(C#N)cc2C(n2ccc(N)cc2=O)[C@@H]1O (stereo partly specified),,Not significant,
CCn1nc(O[C@@H]2c3cc(C#N)ccc3OC(C)(C)[C@H]2O)ccc1=O,127,,ED30 (Rattus norvegicus [2]; [4]): 0.02 mg/kg
CC1(C)Oc2ccc(C(N)=S)cc2C(Oc2ccc(=O)[nH]n2)C1O (stereo unspecified),,Not significant,
CC1(C)Oc2ccc(C(=N)S)cc2[C@@H](Oc2ccnc(O)c2)[C@@H]1O,,Not significant,
COC(=O)c1ccc2c(c1)[C@@H](Oc1ccnc(O)c1)[C@H](O)C(C)(C)O2,,Not significant,
CC1(C)Oc2ccc(C#N)cc2C(n2ccc(N)nc2=O)[C@@H]1O (stereo partly specified),,Not significant,
Cn1nc(O[C@@H]2c3cc(C#N)ccc3OC(C)(C)[C@H]2O)ccc1=O (stereo in doubt; 22a),,,BP (Rattus norvegicus [1]; 1 mg/kg): 151 mmHg; ED30 (Rattus norvegicus [2]): 0.013 mg/kg
CC1(C)Oc2ccc(C#N)cc2[C@@H](Oc2cccnc2O)[C@@H]1O,,Not significant,
CC(=O)OC1C(Oc2ccc(=O)[nH]n2)c2cc(C#N)ccc2OC1(C)C (stereo unspecified),97,,
Cn1nc(O[C@H]2c3cc(C#N)ccc3OC(C)(C)[C@@H]2O)ccc1=O,19,,

# From ChEMBL document CHEMBL1124979, “4-Heterocyclyloxy-2H-1-benzopyran potassium channel activators” (1990)
